Compound activity from PubChem BioAssay.
Only a selection was taken, and hits are over-represented in it overall.
Glyco luc inh – N-linked glycosylation inhibition; D54 ERlucT glycosylation luciferase reporter, 24 h; percent of 100 nM tunicamycin response; reporter increase, % at 12.5 µM; 0.23% of 360,000 active; AID 588692;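 active = mean luciferase reporter signal, scaled so untreated is 0 and the glycosylation-blocking control 100, at or above a set limit in every replicate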;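 note: luciferase carries N-glycosylation sites so blocking glycosylation raises the light; 0% = median of neutral control wells and 100% = median of 100 nM tunicamycin wells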
T cell modulator – modulates CD8 T cell binding to vesicles. 2C CD8+ T cell-vesicle binding, flow cytometry; hits give low values. response (vesicle binding), % at 7 µM. 0.068% of 330,000 active. AID 2052;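 active = response, share of CD8 T cells binding vesicles, and their 90th percentile fluorescence all below set limits, cut at about 80% in these data, passing the limit was not always enough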;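 note: values below 100% mean blocked vesicle binding to the CD8+ T cells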
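Incubation: binding step 1.5 h, 37 °C, antibody labelling 20 min, ice; system: murine 2C transgenic CD8+ T lymphocytes; technique: cytometric PE anti-B7-1 and Alexa647 anti-CD8 signals after 1% paraformaldehyde fixation; also added: QL9-charged Drosophila Ld/ICAM-1/B7-1 vesicles; control set: naked versus QL9-loaded vesicles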
ALR inh – inhibitors of human sulfhydryl oxidase ALR; P55789; purified ALR, DTT oxidation, H2O2 HRP-luminol luminescence; inhibition, % (no concentration beside the values); 3.8% of 290,000 active; AID 485317;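 active = mean replicate inhibition above about 79%, with every replicate also reaching it, limit read from the data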
Target sequence (P55789 whole entry, looked up): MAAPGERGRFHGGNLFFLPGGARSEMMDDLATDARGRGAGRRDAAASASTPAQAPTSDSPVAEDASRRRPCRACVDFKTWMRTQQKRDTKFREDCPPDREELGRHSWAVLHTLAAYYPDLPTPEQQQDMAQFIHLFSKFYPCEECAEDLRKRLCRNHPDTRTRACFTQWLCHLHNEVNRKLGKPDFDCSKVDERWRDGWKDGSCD
The depositor's hits bear a star; i = inactive; x = no result given.

SMILES | Glyco luc inh | T cell modulator | ALR inh
CCC(c1nnnn1Cc1ccc2c(c1)OCO2)N1CCN(c2ccc(F)cc2)CC1 (configuration not stated) | -2 | 127 | 40
COc1ccc(OC)c(CN(CCN2CCOCC2)C(=O)Nc2ccccc2)c1 | 2 | 420 | x
CCN(CC)S(=O)(=O)c1ccc(N2CC(C(=O)NC3(C)CCS(=O)(=O)C3)CC2=O)cc1 (configuration not stated) | 2 | 220 | -7
COC(=O)C(C(=O)Nc1ccccc1C)C1CCCCCC1 (configuration not stated) | 0 | 317 | 6
COc1cccc(-c2cn(-c3cccc(C(F)(F)F)c3)c(=S)[nH]2)c1 | -2 | 143 | -3
CCN(CC)c1ccc(NC(=O)COC(=O)COc2ccccc2[N+](=O)[O-])cc1 | 2 | 157 | 99*
Cc1ccc(-n2[nH]c(C)c(C=Nc3ccc4[nH]c(=O)[nH]c4c3)c2=O)cc1C | -1 | 123 | 92*
Cc1c(O)ccc2c(CC(=O)N[C@@H](Cc3ccccc3)C(=O)O)cc(=O)oc12 | 2 | 156 | 16
CC(C)n1cc(-c2nc(C(=O)NN)cs2)c(=O)n(Cc2ccccc2)c1=O | 0 | 114 | 0
COc1ccc(N2c3ccccc3CN(Cc3ccccc3)CC2Cc2cc(OC)c(OC)c(OC)c2)cc1 (configuration not stated) | -7 | x | x
COc1cc(C)c(C(=O)Oc2cc(C)c(C(=O)O)c(O)c2)c(O)c1 | 0 | 254 | 58
Cc1ccc(N2C(=O)c3sc4nnc(C)c(=O)n4c3C2=O)cc1 | -1 | 195 | 98*
COc1ccc(NC(=O)CSc2cn[nH]n2)c(OC)c1 | 3 | 426 | -7
COc1ccc(-c2c3c(cc(C)[n+]2[O-])oc2ccc(OC)cc23)cc1 | 1 | 443 | 45
Cn1c(N/N=C/c2ccccc2)nc2sc3c(c2c1=O)CCC3 | 3 | 227 | 92*
O=C1/C(=C\c2ccc(O)c(O)c2)N=C2CCCCCN12 | -4 | 362 | 99*
CCOc1ccccc1N1CC(C(=O)Nc2cc(Cl)ccc2-n2cncn2)CC1=O (configuration not stated) | 4 | 776 | -6
CC(=O)C1C(c2cccc(F)c2)c2c(n[nH]c2C)CC1(C)O (configuration not stated) | 1 | 161 | -2
COc1cc(/C=C/C(=O)c2cccc([N+](=O)[O-])c2)cc(OC)c1OC | 10 | 177 | 96*
COc1ccc(CN(C(=O)CNC(=O)c2ccco2)C(C(=O)NCC2CCCO2)c2ccc(OC)c(OC)c2)cc1 (configuration not stated) | 0 | 209 | -6
COCC1CCN(Cc2c(C(=O)N3CCOCC3)nc3c(C)cccn23)C1 (configuration not stated) | 1 | x | x
COc1ccc(/C=N/NC(=O)c2cccc([N+](=O)[O-])c2)cc1O | 3 | 267 | 68
CCOc1cc(/C=N/NC(=O)NN(C)c2ncc(C(F)(F)F)cc2Cl)ccc1O | -1 | 209 | 99*
Cc1oc2c(C)c3oc(=O)c(CCC(=O)NCCN4CCOCC4)c(C)c3cc2c1C | 0 | 388 | 0
CC[C@@H](C)[C@H](NC(=O)Cc1c(C)c2cc3c(C)c(C)oc3c(C)c2oc1=O)C(=O)O | -1 | 188 | 5
SMILES | Glyco luc inh | T cell modulator | ALR inh
CCCC(C(=O)O)n1c(O)c(C=C2N=c3ccccc3=N2)sc1=S (configuration not stated) | 1 | 319 | 89*
O=C(N/N=C/c1ccc(Cl)cc1)c1sccc1OCc1ccc(F)cc1 | 33* | 460 | 9
CC[C@]1(C(=O)OC)[C@H]2C(=O)N(C)C(=O)[C@H]2[C@H]2CN=C(SC)N21 | 0 | x | x
CN(C)S(=O)(=O)c1ccc(S(=O)(=O)N2CCCC(C(=O)NC3CCCC3)C2)cc1 (configuration not stated) | -1 | 258 | -1
COc1ccc(N2CCN(C(=O)c3ccncc3)CC2)cc1 | 0 | 339 | 50
C=CCn1c(SC(C)C(=O)NCC2CCCO2)nnc1-c1ccc(OC)cc1 (configuration not stated) | 2 | 0 | 0
COc1ccc(CNc2ccc(Br)cc2)cc1 | -9 | 457 | 98*
COc1ccccc1N1CCN(/N=C\c2sccc2C)CC1 | 0 | 264 | 95*
Cc1cc(=O)[nH]c(N/N=C/c2c(F)c(F)c(F)c(F)c2F)n1 | -1 | 169 | 76*
Cc1nn(C)c(C(=O)Sc2ccccc2)c1[N+](=O)[O-] | 2 | 287 | x
CN1/C(=C\C=N\NC(=O)c2ccc(O)cc2)C(C)(C)c2ccccc21 | -7 | 302 | 19
CC(=O)Nc1cccc(NC(=O)CSc2ncc(-c3ccccc3)[nH]2)c1 | 4 | 301 | 99*
O=C(NC1CCCC1)C(c1ccc(F)cc1)N(C(=O)c1csnn1)C1CCCC1 (configuration not stated) | 1 | 310 | 3
CCc1ccc(C(=O)COC(=O)CNC(=O)C2CCCCC2)cc1 | 1 | x | x
CCC(/C=C1\Sc2ccc(OC)cc2N1CC)=C\c1sc2ccc(OC)cc2[n+]1CCCS(=O)(=O)[O-] | -4 | 698 | 97*
COCCN=c1scc(-c2cccs2)n1/N=C/c1ccc(O)c(O)c1O | -1 | 202 | 99*
